Experimental data: ChEMBL document CHEMBL1155468, “Syntheses and evaluation of anticonvulsant profile and teratogenicity of novel amide derivatives of branched aliphatic carboxylic acids with 4-aminobenzensulfonamide” (J Med Chem, 2010)
Active and inactive are the calls of the source. The rule behind the calls is not given here.

Assays:
Mus musculus [1] = test: Teratogenic effect in SWV mouse assessed as live fetuses at 156 mg/kg, ip administered on morning of day 8 of gestation; type: toxicity, organism-based; set-up: dose 156 mg/kg, route intraperitoneal; settings: in vivo
In short: (§1)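 Two-month-old nulligravid SWV females were mated overnight and checked for vaginal plugs the next morning; gestation onset was set at 10 p.m. the previous night. On gestation day 8.5, each dam received a single ip injection (0.55-2.7 mmol/kg range) or vehicle (25% aqueous Cremophor EL) at 10 μL/g body weight. Litters were scored for implants, resorptions, live and dead fetuses, and fetuses with neural tube defects.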

Mus musculus [2] = test: Teratogenic effect in SWV mouse assessed as fetuses with neural tube deffects at 511 mg/kg, ip administered on morning of day 8 of gestation; type: toxicity, organism-based; set-up: dose 511 mg/kg, route intraperitoneal; settings: in vivo; in short: as §1
Mus musculus [3] = test: Neurotoxicity in CF1 albino mouse assessed as motor impairment at 300 mg/kg, ip after 0.5 hrs; type: toxicity, organism-based; set-up: dose 300 mg/kg, route intraperitoneal; settings: in vivo
Rattus norvegicus [4] = test: Anticonvulsant activity in Sprague-Dawley rat assessed as inhibition of maximal electroshock-induced seizures at 30 mg/kg, po after 4 hrs
Mus musculus [5] = test: Anticonvulsant activity in CF1 albino mouse assessed as inhibition of subcutaneous pentylenetetrazole-induced seizures at 30 mg/kg, ip after 0.5 hrs; type: functional, organism-based; set-up: dose 30 mg/kg
In short: (§2)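 Adult male CF no. 1 albino mice (18-25 g) dosed ip with compound suspended in 0.5% methylcellulose (0.01 mL/g). Convulsant: pentylenetetrazol dissolved in 0.9% saline as a 0.85% solution for mice, given subcutaneously.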

Mus musculus [6] = test: Anticonvulsant activity in CF1 albino mouse assessed as inhibition of maximal electroshock-induced seizures at 300 mg/kg, ip after 0.5 hrs; type: functional, organism-based; set-up: dose 300 mg/kg
In short: (§3)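 Test compounds suspended in 0.5% methylcellulose and given ip to adult male CF no. 1 albino mice (18-25 g) at 0.01 mL/g body weight before maximal electroshock challenge.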

Mus musculus [7] = test: Anticonvulsant activity in CF1 albino mouse assessed as inhibition of subcutaneous pentylenetetrazole-induced seizures at 300 mg/kg, ip after 0.5 hrs; type: functional, organism-based; set-up: dose 300 mg/kg; in short: as §2
Mus musculus [8] = test: Anticonvulsant activity in CF1 albino mouse assessed as inhibition of maximal electroshock-induced seizures at 30 mg/kg, ip after 0.5 hrs; type: functional, organism-based; set-up: dose 30 mg/kg; in short: as §3
Mus musculus [9] = test: Teratogenic effect in SWV mouse assessed as live fetuses at 511 mg/kg, ip administered on morning of day 8 of gestation; type: toxicity, organism-based; set-up: dose 511 mg/kg, route intraperitoneal; settings: in vivo
In short: (§4)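 SWV inbred mice: two-month-old nulligravid females mated overnight with males and checked for vaginal plugs next morning; gestation onset taken as 10 p.m. the previous night. On gestation day 8.5 each dam got one ip injection, 0.55–2.7 mmol/kg, in 25% aqueous Cremophor EL (vehicle controls dosed alike), 10 μL/g body weight. Litters and implants tallied; resorptions and live fetuses reported as counts with percentages.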

Mus musculus [10] = test: Anticonvulsant activity in CF1 albino mouse assessed as inhibition of maximal electroshock-induced seizures at 100 mg/kg, ip after 0.5 hrs; type: functional, organism-based; set-up: dose 100 mg/kg; in short: as §3
Mus musculus [11] = test: Teratogenic effect in SWV mouse assessed as resorptions at 156 mg/kg, ip administered on morning of day 8 of gestation; type: toxicity, organism-based; set-up: dose 156 mg/kg, route intraperitoneal; settings: in vivo; in short: as §4
Mus musculus [12] = test: Teratogenic effect in SWV mouse assessed as live fetuses at 310 mg/kg, ip administered on morning of day 8 of gestation; type: toxicity, organism-based; set-up: dose 310 mg/kg, route intraperitoneal; settings: in vivo; in short: as §1
Mus musculus [13] = test: Anticonvulsant activity in CF1 albino mouse assessed as inhibition of subcutaneous pentylenetetrazole-induced seizures at 300 mg/kg, ip after 4 hrs; type: functional, organism-based; set-up: dose 300 mg/kg; in short: as §2
Rattus norvegicus [14] = test: Neurotoxicity in Sprague-Dawley rat assessed as motor impairment at 30 mg/kg, po after 0.25 to 4 hrs; settings: in vivo
Mus musculus [15] = test: Neurotoxicity in CF1 albino mouse assessed as motor impairment at 100 mg/kg, ip after 0.5 hrs; type: toxicity, organism-based; set-up: dose 100 mg/kg, route intraperitoneal; settings: in vivo
Mus musculus [16] = test: Teratogenic effect in SWV mouse assessed as resorptions at 310 mg/kg, ip administered on morning of day 8 of gestation; type: toxicity, organism-based; set-up: dose 310 mg/kg, route intraperitoneal; settings: in vivo; in short: as §4
Rattus norvegicus [17] = test: Anticonvulsant activity in po dosed rat assessed as inhibition of maximal electroshock-induced seizures
Mus musculus [18] = test: Teratogenic effect in SWV mouse assessed as resorptions at 511 mg/kg, ip administered on morning of day 8 of gestation; type: toxicity, organism-based; set-up: dose 511 mg/kg, route intraperitoneal; settings: in vivo; in short: as §4
Mus musculus [19] = test: Anticonvulsant activity in CF1 albino mouse assessed as inhibition of subcutaneous pentylenetetrazole-induced seizures at 100 mg/kg, ip after 4 hrs; type: functional, organism-based; set-up: dose 100 mg/kg; in short: as §2
Rattus norvegicus [20] = test: Anticonvulsant activity in Sprague-Dawley rat assessed as inhibition of maximal electroshock-induced seizures at 30 mg/kg, po after 2 hrs
Mus musculus [21] = test: Teratogenic effect in SWV mouse assessed as fetuses with neural tube deffects at 310 mg/kg, ip administered on morning of day 8 of gestation; type: toxicity, organism-based; set-up: dose 310 mg/kg, route intraperitoneal; settings: in vivo; in short: as §1
Mus musculus [22] = test: Anticonvulsant activity in CF1 albino mouse assessed as inhibition of subcutaneous pentylenetetrazole-induced seizures at 100 mg/kg, ip after 0.5 hrs; type: functional, organism-based; set-up: dose 100 mg/kg; in short: as §2
Mus musculus [23] = test: Neurotoxicity in CF1 albino mouse assessed as motor impairment at 300 mg/kg, ip after 4 hrs; type: toxicity, organism-based; set-up: dose 300 mg/kg, route intraperitoneal; settings: in vivo
Rattus norvegicus [24] = species: Rattus norvegicus; test: Protective index, ratio of TD50 for rat to ED50 for maximal electroshock-induced rat seizure model
Mus musculus [25] = test: Anticonvulsant activity in CF1 albino mouse assessed as inhibition of maximal electroshock-induced seizures at 30 mg/kg, ip after 4 hrs; type: functional, organism-based; set-up: dose 30 mg/kg; in short: as §3
Mus musculus [26] = test: Neurotoxicity in CF1 albino mouse assessed as motor impairment at 30 mg/kg, ip after 4 hrs; type: toxicity, organism-based; set-up: dose 30 mg/kg, route intraperitoneal; settings: in vivo
Mus musculus [27] = test: Anticonvulsant activity in CF1 albino mouse assessed as inhibition of maximal electroshock-induced seizures at 300 mg/kg, ip after 4 hrs; type: functional, organism-based; set-up: dose 300 mg/kg; in short: as §3
Mus musculus [28] = test: Neurotoxicity in CF1 albino mouse assessed as motor impairment at 100 mg/kg, ip after 4 hrs; type: toxicity, organism-based; set-up: dose 100 mg/kg, route intraperitoneal; settings: in vivo
Mus musculus [29] = test: Neurotoxicity in CF1 albino mouse assessed as motor impairment at 30 mg/kg, ip after 0.5 hrs; type: toxicity, organism-based; set-up: dose 30 mg/kg, route intraperitoneal; settings: in vivo
Mus musculus [30] = test: Anticonvulsant activity in CF1 albino mouse assessed as inhibition of subcutaneous pentylenetetrazole-induced seizures at 30 mg/kg, ip after 4 hrs; type: functional, organism-based; set-up: dose 30 mg/kg; in short: as §2
Mus musculus [31] = test: Teratogenic effect in SWV mouse assessed as live fetuses at 562 mg/kg, ip administered on morning of day 8 of gestation; type: toxicity, organism-based; set-up: dose 562 mg/kg, route intraperitoneal; settings: in vivo; in short: as §4
Mus musculus [32] = test: Teratogenic effect in SWV mouse assessed as resorptions at 562 mg/kg, ip administered on morning of day 8 of gestation; type: toxicity, organism-based; set-up: dose 562 mg/kg, route intraperitoneal; settings: in vivo; in short: as §4
Mus musculus [33] = test: Teratogenic effect in SWV mouse assessed as fetuses with neural tube deffects at 562 mg/kg, ip administered on morning of day 8 of gestation; type: toxicity, organism-based; set-up: dose 562 mg/kg, route intraperitoneal; settings: in vivo; in short: as §1
Mus musculus [34] = test: Teratogenic effect in SWV mouse assessed as fetuses with neural tube deffects at 172 mg/kg, ip administered on morning of day 8 of gestation; type: toxicity, organism-based; set-up: dose 172 mg/kg, route intraperitoneal; settings: in vivo; in short: as §1
Mus musculus [35] = test: Teratogenic effect in SWV mouse assessed as fetuses with neural tube deffects at 340 mg/kg, ip administered on morning of day 8 of gestation; type: toxicity, organism-based; set-up: dose 340 mg/kg, route intraperitoneal; settings: in vivo; in short: as §1
Rattus norvegicus [36] = test: Anticonvulsant activity in Sprague-Dawley rat assessed as inhibition of maximal electroshock-induced seizures at 30 mg/kg, po after 15 mins
Mus musculus [37] = test: Teratogenic effect in SWV mouse assessed as resorptions at 340 mg/kg, ip administered on morning of day 8 of gestation; type: toxicity, organism-based; set-up: dose 340 mg/kg, route intraperitoneal; settings: in vivo; in short: as §4
Mus musculus [38] = test: Teratogenic effect in SWV mouse assessed as resorptions at 172 mg/kg, ip administered on morning of day 8 of gestation; type: toxicity, organism-based; set-up: dose 172 mg/kg, route intraperitoneal; settings: in vivo; in short: as §4
Mus musculus [39] = test: Teratogenic effect in SWV mouse assessed as live fetuses at 172 mg/kg, ip administered on morning of day 8 of gestation; type: toxicity, organism-based; set-up: dose 172 mg/kg, route intraperitoneal; settings: in vivo; in short: as §1
Mus musculus [40] = test: Teratogenic effect in SWV mouse assessed as live fetuses at 340 mg/kg, ip administered on morning of day 8 of gestation; type: toxicity, organism-based; set-up: dose 340 mg/kg, route intraperitoneal; settings: in vivo; in short: as §4

Row | Compound | Activity (Mus musculus [3]) | Activity (Mus musculus [5]) | Activity (Mus musculus [6]) | Activity (Mus musculus [7]) | Activity (Mus musculus [8]) | Activity (Mus musculus [13]) | Activity (Rattus norvegicus [14]) | Activity (Mus musculus [15]) | ED50 (Rattus norvegicus [17]) | Activity (Mus musculus [19]) | Activity (Mus musculus [22]) | Activity (Mus musculus [23]) | Ratio TD50/ED50 (Rattus norvegicus [24]) | Activity (Mus musculus [25]) | Activity (Mus musculus [26]) | Activity (Mus musculus [27]) | Activity (Mus musculus [28]) | Activity (Mus musculus [29]) | Activity (Mus musculus [30]) | further results
1 | CCC(CC)C(=O)NCc1ccc(S(N)(=O)=O)cc1 | Non-toxic | inactive | Active | inactive | inactive | inactive | Non-toxic | Non-toxic | 24.7 mg/kg | inactive | inactive | Non-toxic | >20.2 | inactive | Non-toxic | Active | Non-toxic | Non-toxic | inactive | Activity (Mus musculus [1]): 94.4%; Activity (Mus musculus [2]): 3.1%; Activity (Rattus norvegicus [4]): inactive; Activity (Mus musculus [9]): 93.6%; Activity (Mus musculus [10]): Active; Activity (Mus musculus [11]): 5.6%; Activity (Mus musculus [12]): 93.5%; Activity (Mus musculus [16]): 6.5%; Activity (Mus musculus [18]): 6.4%; Activity (Rattus norvegicus [20]): inactive; Activity (Mus musculus [21]): 3.4%
2 | CCCC(C(=O)Nc1ccc(S(N)(=O)=O)cc1)C(C)CC (centres undefined) | Non-toxic | inactive | Active | inactive | inactive | inactive | Non-toxic | Non-toxic | 35.8 mg/kg | inactive | inactive | Non-toxic | >13.9 | inactive | Non-toxic | Active | Non-toxic | Non-toxic | inactive | Activity (Mus musculus [31]): 50%; Activity (Mus musculus [32]): 50%; Activity (Mus musculus [33]): 7.1%; Activity (Mus musculus [34]): 7.8%; Activity (Mus musculus [35]): 5%; Activity (Rattus norvegicus [36]): inactive; Activity (Mus musculus [37]): 33.3%; Activity (Mus musculus [38]): 12%; Activity (Mus musculus [39]): 88%; Activity (Mus musculus [40]): 66.7%
